Active and inactive are the calls of the source. No cut-off for these calls is given here.
What was measured:
[1] = species on record: Homo sapiens; experiment: Binding affinity to GABA receptor (unknown origin) at 10 uM by radioligand displacement assay relative to control
[2] = target: D(3) dopamine receptor (Homo sapiens) (UniProt P35462); experiment: Binding affinity to human dopamine D3 receptor at 10 uM by radioligand displacement assay relative to control
[3] = target: D(1A) dopamine receptor (Homo sapiens) (UniProt P21728); experiment: Binding affinity to human dopamine D1 receptor at 10 uM by radioligand displacement assay relative to control
Sequence of D(1A) dopamine receptor (Homo sapiens) (P21728 whole entry): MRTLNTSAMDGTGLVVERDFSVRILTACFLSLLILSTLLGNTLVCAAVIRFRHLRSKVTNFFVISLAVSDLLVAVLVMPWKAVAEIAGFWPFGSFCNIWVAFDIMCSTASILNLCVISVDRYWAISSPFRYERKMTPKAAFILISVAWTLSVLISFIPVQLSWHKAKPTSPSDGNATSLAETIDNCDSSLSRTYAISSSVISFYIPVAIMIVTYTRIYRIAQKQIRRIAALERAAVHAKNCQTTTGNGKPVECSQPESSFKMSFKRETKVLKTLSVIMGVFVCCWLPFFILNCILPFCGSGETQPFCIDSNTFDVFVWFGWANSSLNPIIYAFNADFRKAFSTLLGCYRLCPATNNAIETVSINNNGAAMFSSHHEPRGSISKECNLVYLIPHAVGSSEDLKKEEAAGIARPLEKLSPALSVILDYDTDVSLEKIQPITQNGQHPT

[4] = target: B2 bradykinin receptor (Homo sapiens) (UniProt P30411); experiment: Binding affinity to human bradykinin B2 receptor at 10 uM by radioligand displacement assay relative to control
[5] = target: Adrenergic receptor alpha-2 (Homo sapiens) (UniProt P08913+P18825+P18089); experiment: Binding affinity to human adrenergic alpha2 receptor at 10 uM by radioligand displacement assay relative to control
[6] = target: Adrenergic receptor alpha-1 (Homo sapiens) (UniProt P35348+P25100+P35368); experiment: Binding affinity to adrenergic alpha1 receptor (unknown origin) at 10 uM by radioligand displacement assay relative to control
[7] = system: Mus musculus; experiment: Toxicity in ip dosed ICR mouse assessed as effect on motor strength measured within 5 secs by traction test; type: organism-based; conditions: in vivo, 5 s
[8] = system: Mus musculus; experiment: Toxicity in ip dosed ICR mouse assessed as effect on motor performance measured within 30 secs by chimney test; type: organism-based; conditions: in vivo, 0.5 min
[9] = system: Mus musculus; experiment: Toxicity in ip dosed ICR mouse assessed as effect on motor coordination measured within 120 secs by rotarod test; type: organism-based; conditions: in vivo, 2 min
[10] = system: Mus musculus; experiment: Toxicity in ICR mouse assessed as effect on locomotor activity measured moved distance per 4 mins at 100 mg/kg, ip after 240 mins by open field test (reference value: 398 70 cm); type: organism-based; design: dose 100 mg/kg, route intraperitoneal; conditions: in vivo
[11] = system: Mus musculus; experiment: Toxicity in ICR mouse assessed as effect on locomotor activity measured moved distance per 4 mins at 1 mg/kg, ip after 180 mins by open field test (reference value: 436 125 cm); type: organism-based; design: dose 1 mg/kg, route intraperitoneal; conditions: in vivo
[12] = system: Mus musculus; experiment: Toxicity in ICR mouse assessed as effect on locomotor activity measured moved distance per 4 mins at 10 mg/kg, ip after 180 mins by open field test (reference value: 436 125 cm); type: organism-based; design: dose 10 mg/kg, route intraperitoneal; conditions: in vivo
[13] = system: Mus musculus; experiment: Toxicity in ICR mouse assessed as effect on locomotor activity measured moved distance per 4 mins at 1 mg/kg, ip after 120 mins by open field test (reference value: 578 126 cm); type: organism-based; design: dose 1 mg/kg, route intraperitoneal; conditions: in vivo
[14] = system: Mus musculus; experiment: Toxicity in ICR mouse assessed as effect on locomotor activity measured moved distance per 4 mins at 10 mg/kg, ip after 120 mins by open field test (reference value: 578 126 cm); type: organism-based; design: dose 10 mg/kg, route intraperitoneal; conditions: in vivo
[15] = system: Mus musculus; experiment: Antiamnesic activity in ICR mouse scopolamine-induced memory impairment model assessed as increase in retention latency at 5 mg/kg, ip administered 60 mins prior to scopolamine challenge measured after 40 mins by passive avoidance test relative to scopolamine-treated control; type: functional; conditions: route intraperitoneal
[16] = system: Mus musculus; experiment: Cognitive enhancing effect in ip dosed ICR mouse assessed as increase in retention latency administered 60 mins prior to testing measured after 24 hrs by passive avoidance test; type: functional, organism-based
[17] = system: Mus musculus; experiment: Cognitive enhancing effect in ICR mouse assessed as increase in retention latency at 1 mg/kg, ip administered 60 mins prior to testing measured after 24 hrs by passive avoidance test relative to control; type: functional; conditions: route intraperitoneal
[18] = target: Sigma non-opioid intracellular receptor 1 (Rattus norvegicus) (UniProt Q9R0C9); experiment: Positive allosteric modulation of Wistar rat sigma 1 receptor assessed as potentiation of PB-28 effect on electrically-stimulated vas deferens contraction at 10 uM preincubated for 10 mins followed by PB-28 addition
Sequence of Sigma non-opioid intracellular receptor 1 (Rattus norvegicus) (Q9R0C9 whole entry): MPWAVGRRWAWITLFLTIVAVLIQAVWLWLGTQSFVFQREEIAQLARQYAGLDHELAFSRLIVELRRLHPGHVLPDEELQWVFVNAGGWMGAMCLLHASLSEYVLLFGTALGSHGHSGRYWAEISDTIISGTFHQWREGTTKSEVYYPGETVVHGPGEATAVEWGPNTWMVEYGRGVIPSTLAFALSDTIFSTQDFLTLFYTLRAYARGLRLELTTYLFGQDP

[19] = target: Sigma non-opioid intracellular receptor 1 (Rattus norvegicus) (UniProt Q9R0C9); experiment: Positive allosteric modulation of Wistar rat sigma 1 receptor assessed as increase in electrically-stimulated vas deferens contraction at 10 uM after 10 mins
Method in brief: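 Isolated rat vas deferens, proximal ~15 mm segments, in K-H buffer at 32 °C gassed […], with 1.0 g passive tension and a 60 min adaptation. Field-stimulated at 0.1 Hz, 1 ms, 50 V. Cumulative PRE-084 (1–100 µM) was given, then washout and a 30 min rest. Test compound 10 µM was added for 10 min before cumulative PRE-084. Response is % increase over baseline amplitude; n=6, mean ± SEM, paired t-test.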

[20] = target: Sodium-dependent serotonin transporter (Homo sapiens) (UniProt P31645); experiment: Binding affinity to human serotonin 5-HT transporter at 10 uM by radioligand displacement assay relative to control
Sequence of Sodium-dependent serotonin transporter (Homo sapiens) (P31645 whole entry, looked up): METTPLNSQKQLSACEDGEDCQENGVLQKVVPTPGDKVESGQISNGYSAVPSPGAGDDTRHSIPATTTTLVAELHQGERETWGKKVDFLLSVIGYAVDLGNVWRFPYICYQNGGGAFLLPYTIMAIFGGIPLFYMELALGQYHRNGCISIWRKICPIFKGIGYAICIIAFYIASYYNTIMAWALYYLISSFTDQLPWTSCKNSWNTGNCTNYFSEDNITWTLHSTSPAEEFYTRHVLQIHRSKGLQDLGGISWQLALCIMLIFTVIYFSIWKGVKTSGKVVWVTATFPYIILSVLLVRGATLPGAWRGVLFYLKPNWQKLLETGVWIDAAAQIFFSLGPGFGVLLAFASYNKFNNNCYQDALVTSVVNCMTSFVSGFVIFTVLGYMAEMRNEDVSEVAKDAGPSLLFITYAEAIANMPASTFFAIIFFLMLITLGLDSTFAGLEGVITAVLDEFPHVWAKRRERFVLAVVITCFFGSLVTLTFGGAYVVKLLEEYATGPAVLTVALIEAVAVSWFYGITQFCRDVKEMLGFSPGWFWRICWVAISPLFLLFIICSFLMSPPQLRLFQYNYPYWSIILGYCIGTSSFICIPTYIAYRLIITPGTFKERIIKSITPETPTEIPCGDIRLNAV

[21] = target: Sodium-dependent dopamine transporter (Homo sapiens) (UniProt Q01959); experiment: Binding affinity to human dopamine transporter at 10 uM by radioligand displacement assay relative to control
Sequence of Sodium-dependent dopamine transporter (Homo sapiens) (Q01959 whole entry): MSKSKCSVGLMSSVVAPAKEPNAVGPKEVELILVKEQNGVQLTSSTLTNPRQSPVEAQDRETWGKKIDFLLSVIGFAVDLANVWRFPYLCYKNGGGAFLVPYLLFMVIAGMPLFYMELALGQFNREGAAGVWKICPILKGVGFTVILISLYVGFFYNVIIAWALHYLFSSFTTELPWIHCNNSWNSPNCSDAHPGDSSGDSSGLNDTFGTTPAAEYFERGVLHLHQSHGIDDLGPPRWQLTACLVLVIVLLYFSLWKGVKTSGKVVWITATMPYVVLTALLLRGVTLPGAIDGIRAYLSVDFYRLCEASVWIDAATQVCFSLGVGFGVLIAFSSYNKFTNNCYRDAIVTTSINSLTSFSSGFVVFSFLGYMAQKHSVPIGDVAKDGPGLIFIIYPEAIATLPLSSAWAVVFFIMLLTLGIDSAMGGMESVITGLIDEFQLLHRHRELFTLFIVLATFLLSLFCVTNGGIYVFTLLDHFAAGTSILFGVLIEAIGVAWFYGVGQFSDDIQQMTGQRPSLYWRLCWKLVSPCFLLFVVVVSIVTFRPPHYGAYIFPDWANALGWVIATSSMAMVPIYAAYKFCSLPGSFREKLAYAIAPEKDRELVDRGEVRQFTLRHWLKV

[22] = species on record: Homo sapiens; experiment: Binding affinity to sodium channel site 2 (unknown origin) at 10 uM by radioligand displacement assay relative to control
[23] = species on record: Homo sapiens; experiment: Binding affinity to L-type calcium channel verapamil binding site (unknown origin) at 10 uM by radioligand displacement assay relative to control
[24] = target: 5-hydroxytryptamine receptor 2A (Homo sapiens) (UniProt P28223); experiment: Binding affinity to human 5-HT2A receptor at 10 uM by radioligand displacement assay relative to control
Sequence of 5-hydroxytryptamine receptor 2A (Homo sapiens) (P28223 whole entry): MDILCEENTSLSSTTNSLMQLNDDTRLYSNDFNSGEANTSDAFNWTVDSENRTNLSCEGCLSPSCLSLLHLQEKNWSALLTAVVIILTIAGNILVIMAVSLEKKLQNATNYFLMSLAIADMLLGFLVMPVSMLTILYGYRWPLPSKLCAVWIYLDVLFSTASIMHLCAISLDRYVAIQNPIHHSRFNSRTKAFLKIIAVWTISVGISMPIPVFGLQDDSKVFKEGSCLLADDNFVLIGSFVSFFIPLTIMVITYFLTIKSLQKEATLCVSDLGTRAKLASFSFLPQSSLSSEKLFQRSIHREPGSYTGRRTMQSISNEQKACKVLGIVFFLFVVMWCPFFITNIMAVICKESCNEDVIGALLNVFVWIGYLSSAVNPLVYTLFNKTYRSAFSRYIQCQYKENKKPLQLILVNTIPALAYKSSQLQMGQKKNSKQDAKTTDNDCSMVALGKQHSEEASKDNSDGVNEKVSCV

[25] = species on record: Homo sapiens; experiment: Binding affinity to P2Y receptor (unknown origin) at 10 uM by radioligand displacement assay relative to control
[26] = target: Peroxisome proliferator-activated receptor gamma (Homo sapiens) (UniProt P37231); experiment: Binding affinity to human PPARgamma receptor at 10 uM by radioligand displacement assay relative to control
[27] = target: Vasoactive intestinal polypeptide receptor 1 (Homo sapiens) (UniProt P32241); experiment: Binding affinity to human VPAC1 receptor at 10 uM by radioligand displacement assay relative to control
Sequence of Vasoactive intestinal polypeptide receptor 1 (Homo sapiens) (P32241 whole entry): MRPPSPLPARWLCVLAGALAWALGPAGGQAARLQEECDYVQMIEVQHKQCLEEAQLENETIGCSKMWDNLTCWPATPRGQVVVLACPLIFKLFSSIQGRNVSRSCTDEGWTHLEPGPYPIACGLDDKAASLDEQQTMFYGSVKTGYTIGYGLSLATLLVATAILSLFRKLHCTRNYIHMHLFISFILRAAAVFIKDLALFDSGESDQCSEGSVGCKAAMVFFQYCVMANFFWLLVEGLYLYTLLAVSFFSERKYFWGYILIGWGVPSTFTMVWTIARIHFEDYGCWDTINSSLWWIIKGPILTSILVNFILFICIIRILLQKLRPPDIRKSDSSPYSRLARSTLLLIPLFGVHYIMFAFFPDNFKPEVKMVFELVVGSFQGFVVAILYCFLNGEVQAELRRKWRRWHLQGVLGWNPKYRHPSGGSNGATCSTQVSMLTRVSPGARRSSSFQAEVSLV

[28] = target: Kappa-type opioid receptor (Homo sapiens) (UniProt P41145); experiment: Binding affinity to kappa opioid receptor (unknown origin) at 10 uM by radioligand displacement assay relative to control
Sequence of Kappa-type opioid receptor (Homo sapiens) (P41145 whole entry): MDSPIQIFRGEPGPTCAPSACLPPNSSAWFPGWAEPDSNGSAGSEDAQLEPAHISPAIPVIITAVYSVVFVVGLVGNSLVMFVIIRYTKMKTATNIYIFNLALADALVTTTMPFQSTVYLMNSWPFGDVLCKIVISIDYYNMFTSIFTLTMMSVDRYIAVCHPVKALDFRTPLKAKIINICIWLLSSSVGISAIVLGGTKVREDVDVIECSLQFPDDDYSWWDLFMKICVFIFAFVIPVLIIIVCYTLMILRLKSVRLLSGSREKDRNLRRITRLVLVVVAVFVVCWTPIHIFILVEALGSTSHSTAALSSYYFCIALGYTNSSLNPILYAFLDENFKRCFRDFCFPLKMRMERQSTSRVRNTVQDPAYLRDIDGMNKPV

[29] = target: Neuromedin-K receptor (Homo sapiens) (UniProt P29371); experiment: Binding affinity to human NK3 receptor at 10 uM by radioligand displacement assay relative to control
[30] = target: Substance-K receptor (Homo sapiens) (UniProt P21452); experiment: Binding affinity to human NK2 receptor at 10 uM by radioligand displacement assay relative to control
Sequence of Substance-K receptor (Homo sapiens) (P21452 whole entry): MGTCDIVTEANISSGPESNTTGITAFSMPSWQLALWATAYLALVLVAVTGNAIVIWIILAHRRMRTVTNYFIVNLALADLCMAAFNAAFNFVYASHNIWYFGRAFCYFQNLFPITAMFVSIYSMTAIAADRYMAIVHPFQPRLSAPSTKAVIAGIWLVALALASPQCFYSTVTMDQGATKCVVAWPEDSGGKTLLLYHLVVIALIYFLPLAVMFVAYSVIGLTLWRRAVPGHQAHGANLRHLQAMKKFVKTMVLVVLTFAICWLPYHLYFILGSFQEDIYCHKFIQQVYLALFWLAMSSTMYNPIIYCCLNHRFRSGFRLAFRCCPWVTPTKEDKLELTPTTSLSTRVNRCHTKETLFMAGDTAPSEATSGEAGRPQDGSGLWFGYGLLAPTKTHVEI

[31] = target: Muscarinic acetylcholine receptor M3 (Homo sapiens) (UniProt P20309); experiment: Binding affinity to human muscarinic M3 receptor at 10 uM by radioligand displacement assay relative to control
Sequence of Muscarinic acetylcholine receptor M3 (Homo sapiens) (P20309 whole entry, looked up): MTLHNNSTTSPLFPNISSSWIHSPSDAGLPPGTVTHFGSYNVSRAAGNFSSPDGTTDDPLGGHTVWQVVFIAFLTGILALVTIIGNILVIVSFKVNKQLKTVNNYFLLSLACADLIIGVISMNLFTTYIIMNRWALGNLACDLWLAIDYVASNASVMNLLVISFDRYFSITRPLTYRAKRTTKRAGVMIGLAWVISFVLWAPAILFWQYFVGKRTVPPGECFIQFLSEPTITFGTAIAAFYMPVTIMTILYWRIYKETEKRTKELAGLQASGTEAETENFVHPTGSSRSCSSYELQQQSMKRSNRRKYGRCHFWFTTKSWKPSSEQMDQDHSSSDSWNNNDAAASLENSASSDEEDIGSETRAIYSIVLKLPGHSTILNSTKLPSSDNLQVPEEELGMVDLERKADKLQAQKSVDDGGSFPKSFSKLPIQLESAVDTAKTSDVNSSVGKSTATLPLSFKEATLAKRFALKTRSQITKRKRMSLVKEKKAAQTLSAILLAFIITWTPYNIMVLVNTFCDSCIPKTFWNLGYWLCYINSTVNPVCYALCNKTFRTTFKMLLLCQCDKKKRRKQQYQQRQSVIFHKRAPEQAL

[32] = target: Muscarinic acetylcholine receptor M1 (Homo sapiens) (UniProt P11229); experiment: Binding affinity to human muscarinic M1 receptor at 10 uM by radioligand displacement assay relative to control
[33] = target: Melanocortin receptor 4 (Homo sapiens) (UniProt P32245); experiment: Binding affinity to human MC4 receptor at 10 uM by radioligand displacement assay relative to control
Sequence of Melanocortin receptor 4 (Homo sapiens) (P32245 whole entry): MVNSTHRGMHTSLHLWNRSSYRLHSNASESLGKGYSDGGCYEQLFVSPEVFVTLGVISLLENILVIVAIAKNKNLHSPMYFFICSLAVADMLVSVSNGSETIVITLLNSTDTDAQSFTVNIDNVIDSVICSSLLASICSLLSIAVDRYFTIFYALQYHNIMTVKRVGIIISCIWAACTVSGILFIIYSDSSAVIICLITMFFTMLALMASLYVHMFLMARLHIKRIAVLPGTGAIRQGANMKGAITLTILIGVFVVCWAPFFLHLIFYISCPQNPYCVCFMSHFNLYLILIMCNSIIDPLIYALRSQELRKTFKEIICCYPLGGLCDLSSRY

[34] = target: C-C chemokine receptor type 1 (Homo sapiens) (UniProt P32246); experiment: Binding affinity to human CCR1 at 10 uM by radioligand displacement assay relative to control
Sequence of C-C chemokine receptor type 1 (Homo sapiens) (P32246 whole entry): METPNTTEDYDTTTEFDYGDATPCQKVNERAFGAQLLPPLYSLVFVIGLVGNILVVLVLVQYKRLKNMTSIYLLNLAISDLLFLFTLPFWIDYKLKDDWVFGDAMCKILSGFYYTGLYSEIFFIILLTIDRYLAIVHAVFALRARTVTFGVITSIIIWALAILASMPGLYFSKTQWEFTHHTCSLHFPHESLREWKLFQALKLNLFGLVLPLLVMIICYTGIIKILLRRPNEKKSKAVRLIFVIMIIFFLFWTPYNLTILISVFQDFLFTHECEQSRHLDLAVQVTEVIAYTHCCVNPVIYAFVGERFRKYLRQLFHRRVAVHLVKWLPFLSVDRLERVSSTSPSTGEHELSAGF

C[C@H]1[C@@H](c2ccccc2)CC(=O)N1CC(N)=O
inhibition [1]: 13%
inhibition [2]: 7%
inhibition [3]: -6%
inhibition [4]: 3%
inhibition [5]: -2%
inhibition [6]: -5%
ED50 [7]: 595 mg/kg
ED50 [8]: 349 mg/kg
ED50 [9]: 453 mg/kg
Activity [10]: 458 cm
Activity [11]: 559 cm
Activity [12]: 406 cm
Activity [13]: 688 cm
Activity [14]: 472 cm
Activity [15]: 237%
Activity [16]: Dose-dependent effect
Activity [17]: 194%
Activity [18]: inactive
Activity [19]: inactive
inhibition [20]: 5%
inhibition [21]: 4%
inhibition [22]: 5%
inhibition [23]: -1%
inhibition [24]: 5%
inhibition [25]: -4%
inhibition [26]: -9%
inhibition [27]: -2%
inhibition [28]: -5%
inhibition [29]: -7%
inhibition [30]: -3%
inhibition [31]: -7%
inhibition [32]: -4%
inhibition [33]: 4%
inhibition [34]: -5%
